# Screening results deposited in PubChem by several laboratories.
# NPY-Y1 PAM-ag: potentiators or agonists of human neuropeptide Y receptor Y1; 0.37% of 220,000 active; activation, % at 3.6 µM; NPY-Y1 expressing cells, potentiator/agonist activation; in the data active = activation above about 33%, passing the limit was not always enough;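 note: cells stimulated with NPY at EC10 then isoproterenol at EC100; 0% = low agonist plus stimulus and 100% = saturating agonist plus stimulus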
# Target sequence (P25929 whole entry, looked up): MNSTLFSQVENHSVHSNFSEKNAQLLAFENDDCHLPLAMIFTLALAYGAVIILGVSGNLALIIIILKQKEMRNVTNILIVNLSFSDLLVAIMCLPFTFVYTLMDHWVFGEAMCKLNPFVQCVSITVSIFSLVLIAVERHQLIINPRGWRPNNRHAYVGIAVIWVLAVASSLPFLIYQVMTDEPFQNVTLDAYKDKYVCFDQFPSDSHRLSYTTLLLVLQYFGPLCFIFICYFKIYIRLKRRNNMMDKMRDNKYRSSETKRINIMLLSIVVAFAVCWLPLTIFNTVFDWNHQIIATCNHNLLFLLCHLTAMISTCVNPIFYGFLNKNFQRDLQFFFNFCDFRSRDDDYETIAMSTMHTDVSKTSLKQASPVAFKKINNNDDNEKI
# NPY Y1 blocker: NPY-Y1 (human) receptor antagonism; P25929; inhibition, % at 3.6 µM; HEK293-CNG Y1 cells, membrane potential fluorescence; NPY at EC95, then isoproterenol; 1% of 200,000 active; AID 1040;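 active = inhibition above the campaign mean inhibition of all tested compounds plus 3 SD, cut at about 20% in these data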;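 note: 0% = DMSO wells given NPY plus isoproterenol and 100% = isoproterenol alone without NPY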
#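 Material: HEK293 cells co-expressing NPY Y1 receptor and cyclic-nucleotide gated channel. Timing: compound incubation 1 h at room temperature, readout 45 min post-stimulation. Signal: fluorescence, membrane potential probe.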
# NPY-Y2 antag: blocks the human neuropeptide Y Y2 receptor. P49146. NPY-Y2 expressing cells, antagonist mode. inhibition, % at 2.7 µM. 0.99% of 140,000 active. AID 793; in the data active = inhibition above about 17%;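 note: 0% = vehicle with agonist challenge and 100% = reference antagonist with challenge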
# Target sequence (P49146 whole entry, looked up): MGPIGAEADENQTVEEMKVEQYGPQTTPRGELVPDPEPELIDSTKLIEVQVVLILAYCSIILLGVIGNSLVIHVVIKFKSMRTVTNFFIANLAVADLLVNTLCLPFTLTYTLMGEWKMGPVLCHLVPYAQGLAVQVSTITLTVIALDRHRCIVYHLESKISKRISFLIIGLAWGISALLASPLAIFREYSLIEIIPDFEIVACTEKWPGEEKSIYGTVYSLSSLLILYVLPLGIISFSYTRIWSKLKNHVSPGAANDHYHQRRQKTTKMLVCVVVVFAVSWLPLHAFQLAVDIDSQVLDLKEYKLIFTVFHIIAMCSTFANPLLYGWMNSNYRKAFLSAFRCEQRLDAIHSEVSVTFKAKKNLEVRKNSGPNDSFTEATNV
# RAM network inh: blocks the yeast RAM network. S. cerevisiae dse1pr::URA3 reporter, 5-FOA growth OD615, 2 d; analog-sensitive cbk1-as2 kinase mutant strain. inhibition, % at 50 µM. 1.8% of 190,000 active;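 active = inhibition above a set limit, 3 SD over mean compound inhibition, cut at about 8.4% in these data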;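 note: 0% = DMSO-only wells with no growth and 100% = 10 µM 1-NA-PP1 full growth; inhibition rescues growth on 5-FOA so higher OD means more RAM inhibition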
# Insulin prom inh: TRM-6 insulin promoter activity inhibition. TRM-6 cells, insulin promoter-eGFP reporter, imaging; reporter expression induced with tamoxifen. AID 1273. inhibition, % at 2 µM. 0.9% of 130,000 active;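 active = inhibition above the mean plus 3 SD, with well images judged a real hit on visual review, cut at about 60% in these data, passing the limit was not always enough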
# NPY2 pot ag: human NPY-Y2 potentiation or agonism, primary screen. P49146. cells expressing NPY-Y2, potentiator/agonist read-out. activation, % at 3.6 µM. 0.45% of 220,000 active. AID 1359; in the data active = activation above about 27%;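 note: cells stimulated with NPY near EC25 plus isoproterenol at EC100; 0% = vehicle plus submaximal agonist and 100% = vehicle plus saturating agonist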
# RAM efflux-def: restores 5-FOA growth of efflux-deficient yeast; shares compounds with RAM network inh; S. cerevisiae efflux-deficient reporter strain, 5-FOA growth OD615, 2 days; max inhibition, %; 1,200 tested, under 10 active; AID 1305; call rule not given here;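 note: plate controls were vehicle for no effect and reference inhibitor for full effect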
# NPY1 antag conf: confirmation of human neuropeptide Y receptor Y1 antagonists; shares compounds with NPY Y1 blocker; 21% of 1,200 active; inhibition, % at 3.6 µM; AID 1254; HEK293-CNG NPY-Y1, membrane potential fluorescence, cAMP; NPY challenge against isoproterenol-raised cAMP; in the data active = inhibition above about 20%;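 note: 0% = vehicle with agonist plus stimulus and 100% = stimulus alone without agonist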
# NPY2 antag ctr: antagonizes human NPY-Y2, counter-screen to NPY-Y1 antagonists | shares compounds with NPY Y1 blocker | HEK293 NPY-Y2 CNG membrane potential fluorescence, antagonism; cells given NPY, then isoproterenol | inhibition, % at 3.6 µM | 28% of 1,200 active | AID 1255; in the data active = inhibition above about 17%;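 note: 0% = DMSO with agonist challenge and 100% = reference antagonist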
# NPY-Y1 confirm: human NPY-Y1 potentiation or agonism, confirmation; activation, % at 3.6 µM; 20% of 280 active; AID 1546; shares compounds with NPY-Y1 PAM-ag; cell-based NPY-Y1 potentiator/agonist assay; in the data active = activation above about 45%;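 note: cells challenged with NPY at its EC10 plus isoproterenol stimulus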
# NPY-Y2 counter: NPY-Y2 potentiation or agonism as NPY-Y1 counter-screen | shares compounds with NPY-Y1 PAM-ag | HEK293-CNG cells, membrane-potential fluorescence (FLIPR), 1536-well | activation, % at 3.6 µM | 20% of 280 active | AID 1649
# NPY-Y1 ag: activates human NPY-Y1, counter-screen for NPY-Y1 potentiators. AID 1697. shares compounds with NPY-Y1 PAM-ag. HEK293 Y1-CNGC, membrane potential fluorescence, agonist mode. 50% of 280 active. activation, % at 3.6 µM;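 active = percent activation above the mean of DMSO-only control wells plus 3 SD of those wells, cut at about 18% in these data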;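 note: cells challenged with isoproterenol plus Ro 20-1724 with no NPY in test wells; Y1 agonism lowers isoproterenol-driven cAMP and reduces probe fluorescence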
# NPY-Y2 agonist: activates human NPY-Y2, counter-screen for NPY-Y1 hits; shares compounds with NPY-Y1 PAM-ag; 67% of 280 active; AID 1698; activation, % at 3.6 µM; HEK293 Y2-CNGC, membrane potential fluorescence, agonist mode;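 active = activation above the solvent-only control wells' mean plus 3 SD, cut at about 11% in these data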;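 note: 0% = DMSO with isoproterenol and 100% = 40 nM NPY maximal response; agonism lowers cAMP so well fluorescence drops in active wells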
# CNGC inh 2: blocks cyclic nucleotide gated channel in NPY-Y1 counter-screen. 42% of 280 active. HEK293-CNG parental, isoproterenol cAMP, membrane potential fluorescence. AID 1704. shares compounds with NPY-Y1 PAM-ag. inhibition, % at 3.6 µM;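 active = inhibition above the mean of stimulated solvent-only control wells plus 3 SD, cut at about 22% in these data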;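 note: 0% = isoproterenol-stimulated DMSO wells and 100% = unstimulated DMSO wells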
# NPY-Y2 pot conf: confirmation of human NPY-Y2 receptor potentiators or agonists; shares compounds with NPY2 pot ag; cell-based NPY-Y2 potentiator/agonist assay; activation, % at 3.6 µM; 20% of 450 active
# NPY-Y1 counter: counter-screen for NPY-Y2 potentiators or agonists: NPY-Y1 potentiators or agonists; shares compounds with NPY2 pot ag; Y1 HEK293-CNG cells, membrane potential fluorescence; activation, % at 3.6 µM; 20% of 450 active; AID 1651; in the data active = activation above about 45%;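 note: cells stimulated with submaximal NPY then isoproterenol with phosphodiesterase inhibitor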
# NPY-Y1 ag 2: activates human NPY-Y1, counter-screen for NPY-Y2 potentiators. shares compounds with NPY2 pot ag. HEK293 Y1-CNGC, membrane potential fluorescence, agonism. activation, % at 3.6 µM. 37% of 450 active;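 active = activation above the mean of DMSO-only control wells plus 3 SD, cut at about 18% in these data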;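 note: cells stimulated with 1 µM isoproterenol plus the PDE inhibitor Ro 20-1724; 0% = isoproterenol with DMSO and no NPY and 100% = 40 nM NPY; Y1 agonists lower the membrane potential dye signal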
# CNGC inhibitor: counter-screen for NPY-Y2 potentiators: inhibitors of CNG channel activity; inhibition, % at 3.6 µM; shares compounds with NPY2 pot ag; HEK293-CNG parental, isoproterenol cAMP, membrane potential fluorescence; 32% of 450 active;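 active = inhibition above the control-well mean plus 3 SD of those wells, cut at about 22% in these data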;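 note: 0% = DMSO with isoproterenol and 100% = DMSO without isoproterenol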
# NPY-Y2 ag 2: NPY-Y2 agonism, counter-screen for Y2 potentiators. shares compounds with NPY2 pot ag. HEK293 Y2/CNGC cells, membrane potential fluorescence, agonist mode. activation, % at 3.6 µM. 56% of 450 active. AID 1710;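 active = activation above the mean of solvent-only control wells plus 3 SD, cut at about 10% in these data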;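 note: cells stimulated by isoproterenol with no NPY added so direct agonism is tested; 0% = DMSO with isoproterenol alone and 100% = NPY at EC100 plus isoproterenol; agonism lowers probe fluorescence through less cAMP and CNG channel opening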
# Numbers without * were called inactive; x = no result shown. Compounds with a hit are over-represented: about 3.8% of the library has one in this group of screens. Cut-off read from the data, not from the text of the source, unless noted: active = activation above about 33%; inactive = the rest.
SMILES,NPY-Y1 PAM-ag,NPY Y1 blocker,NPY-Y2 antag,RAM network inh,Insulin prom inh,NPY2 pot ag,RAM efflux-def,others
COCCNc1nc(SCc2ccccc2)nc2sc3c(c12)CCC3,-20.9,26.5*,0.0,14.2*,-31.4,-19.0,2.7,NPY1 antag conf=20.7*;NPY2 antag ctr=22.4*
CCN(CC)c1ccc(C2C(C(C)=O)C(=O)CC(C)(O)C2C(C)=O)cc1 (stereo not given),-12.1,2.0,1.7,x,-18.8,1.0,x,
O=C(COc1ccccc1F)NCc1ccc(-n2cccc2)cc1,-9.2,12.8,x,0.7,38.5,-22.2,x,
COc1cc2c(cc1Cl)/C(=C\CCN(C)C)c1ccccc1S2,-36.7,29.1*,11.3,-0.6,-12.8,-18.7,x,NPY1 antag conf=13.1;NPY2 antag ctr=17.7*
Cc1ccccc1N/C(SCc1ccc(Cl)cc1)=C(/C#N)C(=O)NCc1ccco1,-10.5,34.0*,12.2,14.7*,10.5,-38.9,5.8,NPY1 antag conf=11.6;NPY2 antag ctr=8.2
CCOCCOC(=O)C(C)Oc1ccc(Oc2nc(Cl)ccc2Cl)cc1 (stereo not given),-6.2,3.8,x,13.2*,40.7,-14.4,2.3,
O=C(CCC1CC(=O)Nc2ccccc21)NCc1ccccc1 (stereo not given),-6.6,9.9,2.5,2.3,19.4,10.5,x,
COc1ccc(NC(=S)NCCN2CCOCC2)cc1,6.2,3.0,x,0.2,x,-0.9,x,
CN(C)c1ccc(N=Nc2ccccc2C(=O)OCC(=O)Nc2ccccc2C(F)(F)F)cc1,-3.3,-3.9,-5.3,20.5*,26.7,14.1,4.6,
O=C1c2ccsc2SCCN1Cc1ccccc1,2.8,3.0,x,2.8,x,-8.3,x,
O=C(NC(=S)Nc1ccc(Oc2ccccc2)cc1)c1ccc(Cl)cc1,-34.1,20.4*,4.5,12.0*,30.4,-5.8,2.2,NPY1 antag conf=9.4;NPY2 antag ctr=10.5
COc1cccc(Nc2nc3ccccc3n3cnnc23)c1,-16.1,-4.7,1.5,2.7,x,-2.0,x,
O=C(/C=C/c1cccc(C(F)(F)F)c1)Nc1cccc(C(F)(F)F)c1,32.6,-12.4,-1.7,11.7*,6.5,36.1*,2.1,NPY-Y2 pot conf=18.9;NPY-Y1 counter=23.4;NPY-Y1 ag 2=24.7*;CNGC inhibitor=32.7*;NPY-Y2 ag 2=15.6*
c1ccc(OCc2nn3c(C4CCCCC4)nnc3s2)cc1,-33.0,27.4*,8.9,0.9,x,-13.6,x,NPY1 antag conf=6.5;NPY2 antag ctr=5.5
CCCCOC(=O)c1ccc(NC(=S)NC(=O)c2c(Cl)cnn2C)cc1,-36.1,25.2*,8.0,15.6*,-13.5,-15.4,1.4,NPY1 antag conf=9.1;NPY2 antag ctr=12.2
CC(C)CC(=O)NCCCCc1ccccc1,-3.3,3.0,6.4,0.4,-19.4,6.2,x,
Cc1oc(-c2cccc(Cl)c2)nc1CN1CCC(C(=O)NCc2ccco2)CC1,-5.6,5.7,3.1,1.1,x,-5.3,x,
Cc1nc(N2CCCCC2)c2c(C)c(C(=O)Nc3cccc(C(F)(F)F)c3)sc2n1,-1.9,18.8,x,4.8,33.3,-6.3,x,
CCN(C(=O)COc1cc(=O)n(CC)c2ccccc12)c1cccc(Cl)c1,7.7,-6.3,2.0,1.1,-40.0,-6.3,x,
Brc1ccccc1-c1nnc(CSc2nncn2-c2ccccc2)o1,-12.3,11.8,2.4,2.2,x,-10.0,x,
CC(C)(C)OC(=O)NCCCCCNC(=O)c1[nH]cnc1C(=O)N[C@@H](Cc1ccccc1)C(=O)OCc1ccccc1,57.7*,-7.1,x,12.8*,x,29.9,7.0,NPY-Y1 confirm=47.2*;NPY-Y2 counter=22.4;NPY-Y1 ag=31.8*;NPY-Y2 agonist=18.6*;CNGC inh 2=27.8*
COc1ccc(-c2csc(NCc3ccco3)n2)cc1C,-10.2,1.3,1.3,13.1*,x,-6.7,5.1,
Cc1ccc(C)c(C(=O)COC(=O)c2cc([N+](=O)[O-])ccc2NCCO)c1,-9.6,4.9,0.0,13.3*,x,10.8,1.0,
CCCn1c2c(c(O)c(C(=O)Nc3ccccc3)c1=O)CCCC2,9.5,2.7,5.2,11.5*,x,-10.9,7.4,
Cc1nn(C)c(Cl)c1CN1CCN(CC(C)C)C(CCO)C1 (stereo not given),-7.7,-3.0,x,0.0,x,-18.9,x,
